Calls of active or inactive are those of the source. The calls are words filed in the database; no cut-off is given here.
Columns and labels:
[1] = Drug localization in mitochondria of human U87 cells at 20 uM incubated for 45 mins by Mitotracker staining-based confocal fluorescence microscopy; assay type: ADME; settings: u-87mg atcc, 0.75 h
Outline: (§1)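 U87 cells seeded at 10 000/well in imaging chambers and left overnight. Exposed to 20 μM compound in FluoroBrite DMEM for 45 min at 37 °C, then washed with HBSS. Stained 15 min with LysoTracker (1:10 000) or MitoTracker (1:15 000), plus NucBlue nuclear stain. Imaged live by confocal microscopy at 60×, dye excited at 633 nm. Colocalization scored by Pearson's correlation coefficient.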

[2] = Drug localization in lysosome of human U87 cells at 20 uM incubated for 45 mins by Lysotracker staining-based confocal fluorescence microscopy; assay type: ADME; settings: u-87mg atcc, 0.75 h; outline: as §1
[3] = tested on: U-87 MG; assay: Cytotoxicity against human U87 cells assessed as reduction in cell viability at 0.001 to 10 uM incubated for 72 hrs by AlamarBlue assay; assay type: functional, cell-based; settings: U-87MG ATCC
Outline: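 U87 cells, grown in DMEM/F12 with 10% FBS, seeded at 5000/well and left overnight. Compounds added in protein-free hybridoma medium (PFHM II) to final 0.001–10 μM and incubated 72 h at 37 °C. Viability read by AlamarBlue, 2 h, fluorescence Ex/Em 560/590 nm. IC50 taken relative to the lowest concentration beyond which no further cell death occurs.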

[4] = tested on: U-87 MG; assay: Cytotoxicity against human U87 cells assessed as reduction in cell viability incubated for 72 hrs by AlamarBlue assay; assay type: functional, cell-based, U-87MG ATCC
[5] = Toxicity in […] mouse xenografted with luciferase and RFP reporter expressing human U87 cells assessed as effect on body weight at 10 mg/kg, iv administered at day 4 and day 8 post inoculation and six injections weekly measured after 5 weeks; assay type: organism-based; settings: in vivo, 840 h
[6] = tested on: U-87 MG; assay: Antitumor activity against luciferase and RFP reporter expressing human U87 cells xenografted in Fox1nu mouse assessed as decrease in tumor size at 10 mg/kg, iv administered at day 4 and day 8 post inoculation and six injections weekly measured after 5 weeks by bioluminescence imaging analysis; assay type: functional, organism-based; settings: U-87MG ATCC
[7] = tested on: U-87 MG; assay: Antitumor activity against luciferase and RFP reporter expressing human U87 cells xenografted in Fox1nu mouse assessed as decrease in tumor burden at 10 mg/kg, iv administered at day 4 and day 8 post inoculation and six injections weekly measured after 5 weeks by bioluminescence imaging analysis; assay type: functional, organism-based; settings: U-87MG ATCC

| Drug uptake [1] | Compound | Activity [3] | IC50 [4] | other results |
| --- | --- | --- | --- | --- |
| Active | CC1(C)C(/C=C/C2=C(Cl)C(=C/C=C3/N(CCCCCC(=O)O)c4ccccc4C3(C)C)/CCC2)=[N+](CCCCS(=O)(=O)O)c2ccccc21.[Cl-] | – | – | Drug uptake [2]: Active |
| – | CC1(C)C(/C=C/C2=C(SCCC(=O)Nc3ccn([C@H]4C[C@H](O)[C@@H](CO)O4)c(=O)n3)C(=C/C=C3/N(CCCCCC(=O)O)c4ccccc4C3(C)C)/CCC2)=[N+](CCCCCC(=O)O)c2ccccc21 | Active | – | – |
| – | CC1(C)C(/C=C/C2=C(SCCC(=O)Nc3ccn([C@H]4C[C@H](O)[C@@H](CO)O4)c(=O)n3)C(=C/C=C3/N(CCCCS(=O)(=O)O)c4ccccc4C3(C)C)/CCC2)=[N+](CCCCS(=O)(=O)O)c2ccccc21 | Active | – | – |
| Not Active | CC1(C)C(/C=C/C2=C(SCCC(=O)Nc3ccn([C@@H]4O[C@H](CO)[C@@H](O)C4(F)F)c(=O)n3)C(=C/C=C3/N(CCCCCC(=O)O)c4ccccc4C3(C)C)/CCC2)=[N+](CCCCS(=O)(=O)O)c2ccccc21.[Cl-] | – | – | – |
| – | O=C(CCS)Nc1ccn([C@@H]2O[C@H](CO)[C@@H](O)C2(F)F)c(=O)n1 | – | 11 nM | – |
| – | Nc1ccn([C@@H]2O[C@H](CO)[C@@H](O)C2(F)F)c(=O)n1 [GEMCITABINE] | – | 8.2 nM | Activity [5]: Non-Toxic; Activity [6]: inactive; Activity [7]: Active |

Reference: ChEMBL document CHEMBL4321807, “Cyanine-Gemcitabine Conjugates as Targeted Theranostic Agents for Glioblastoma Tumor Cells” (J Med Chem, 2019)
